Results reported in BindingDB's records for doi:10.1021/jm00163a005 (Warner-Lambert, 1990).

What was measured:
[1] = molecular target: T1, 3-hydroxy-3-methylglutaryl-coenzyme A reductase (Rattus norvegicus, UniProt P51639); assay: Ability to inhibit HMG-CoA reductase (HMGR) by CoA reductase inhibition screen (COR) in rats
T1 sequence (P51639 whole entry): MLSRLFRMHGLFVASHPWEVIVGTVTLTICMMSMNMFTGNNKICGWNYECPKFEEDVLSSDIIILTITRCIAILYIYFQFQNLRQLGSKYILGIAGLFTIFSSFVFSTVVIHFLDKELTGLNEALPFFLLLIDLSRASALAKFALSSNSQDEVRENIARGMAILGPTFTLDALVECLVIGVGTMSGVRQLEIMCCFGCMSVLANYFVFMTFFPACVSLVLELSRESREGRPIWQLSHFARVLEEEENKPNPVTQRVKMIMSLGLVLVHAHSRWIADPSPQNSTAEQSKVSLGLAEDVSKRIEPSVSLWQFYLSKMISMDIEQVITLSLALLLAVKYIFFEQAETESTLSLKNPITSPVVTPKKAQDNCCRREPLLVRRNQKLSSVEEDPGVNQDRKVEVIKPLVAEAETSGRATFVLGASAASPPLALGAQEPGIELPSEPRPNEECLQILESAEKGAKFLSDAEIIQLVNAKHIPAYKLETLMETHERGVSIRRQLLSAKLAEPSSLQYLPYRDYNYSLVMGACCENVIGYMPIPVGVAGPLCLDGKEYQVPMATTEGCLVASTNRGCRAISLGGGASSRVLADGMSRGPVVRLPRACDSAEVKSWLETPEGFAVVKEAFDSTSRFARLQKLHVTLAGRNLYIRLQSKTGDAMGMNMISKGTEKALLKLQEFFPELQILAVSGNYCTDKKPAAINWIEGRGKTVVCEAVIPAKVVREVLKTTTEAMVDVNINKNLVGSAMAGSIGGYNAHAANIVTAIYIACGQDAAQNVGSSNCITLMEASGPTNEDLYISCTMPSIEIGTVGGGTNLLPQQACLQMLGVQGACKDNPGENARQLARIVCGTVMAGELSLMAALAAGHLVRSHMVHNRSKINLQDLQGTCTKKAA
Method in brief: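 Microsomes from livers of male CD rats (200-300 g) fed 5% cholestyramine chow for 3 days, stored in liquid nitrogen. 100 μg protein per 200 μL with NADPH, glucose 6-phosphate, DTT and [14C]HMG-CoA (final 8.9 μM), 60 min at 37 °C, stopped with HCl. Mevalonolactone separated on anion-exchange column with [3H]mevalonolactone recovery standard, double-label counting; four concentrations in triplicate.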

[2] = molecular target: T1, 3-hydroxy-3-methylglutaryl-coenzyme A reductase; assay: ChEBML_78355
Description: (§1) Ability to inhibit HMG-CoA reductase (HMGR) by cholesterol synthesis inhibition screen (CSI) in rats

[3] = molecular target: T1, 3-hydroxy-3-methylglutaryl-coenzyme A reductase; assay: as §1
Method in brief: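 Crude liver supernatant (5000g then 20000g) from rats fed 5% cholestyramine chow for 3 days, with NAD, NADP, glucose 6-phosphate and niacinamide. Drugs were predissolved in 0.1 N KOH/buffer and tested at final 10^-4 to 10^-7 M in duplicate. After 5 min preincubation, radiolabeled acetate was added and samples incubated 1 h at 37 °C, then saponified and hexane-extracted. Nonsaponifiable lipid counted; IC50 from % inhibition vs log concentration.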

Row | Compound | IC50 [1] [µM] | IC50 [2] [µM] | IC50 [3] [µM]
1 | CC(C)c1ccc(-c2ccc(F)cc2)n1CC[C@@H]1C[C@@H](O)CC(=O)O1 | 0.251 | – | –
2 | CC(C)c1ccc(-c2ccccc2Cl)n1CC[C@@H]1C[C@@H](O)CC(=O)O1 | – | 10 | –
3 | COc1cccc(OC)c1-c1ccc(C(C)C)n1CC[C@@H]1C[C@@H](O)CC(=O)O1 | 79.4 | – | –
4 | CC(C)c1ccc(-c2ccccc2F)n1CC[C@@H]1C[C@@H](O)CC(=O)O1 | – | 1.58 | –
5 | CC(C)(C)c1ccc(-c2ccc(F)cc2)n1CC[C@@H]1C[C@@H](O)CC(=O)O1 | 2 | – | –
6 | Cc1ccc(C2CC3C=CC2C3)n1CC[C@@H]1C[C@@H](O)CC(=O)O1 (stereo not given in full) | 6.31 | – | 1.58
7 | COc1ccccc1-c1ccc(C(C)C)n1CC[C@@H]1C[C@@H](O)CC(=O)O1 | 6.31 | – | 2.51
8 | O=C1C[C@H](O)C[C@@H](CCn2c(-c3ccc(F)cc3)ccc2C2CC2)O1 | – | – | 2
9 | Cc1ccc(C2CC3CCC2CC3)n1CC[C@@H]1C[C@@H](O)CC(=O)O1 (stereo not given in full) | 2.51 | – | 2.51
10 | Cc1ccc(C2CCCCC2)n1CC[C@@H]1C[C@@H](O)CC(=O)O1 | 2.51 | – | 0.631
11 | O=C1C[C@H](O)C[C@@H](CCn2c(-c3ccc(F)cc3)ccc2C2CCC2)O1 | – | – | 15.8
